Measured values from different studies.
Lines come from different studies, so protocols differ.
Target: Epithelial discoidin domain-containing receptor 1 (DDR1, Homo sapiens, UniProt Q08345)

Structure (SMILES) | observed | mode | method | tested at | endpoint | value
Cc1sc(C(=O)NC2COC2)cc1-n1cc(NC(=O)Nc2c(F)cccc2Cl)cn1 | enzyme activity | inhibitor | – | 10 µM | remaining activity | 83.7%
COc1cc2nccc(Oc3ccc(NC(=O)c4c5n(n(-c6ccc(F)cc6)c4=O)CCCC5)cc3)c2cc1OC | enzyme activity | inhibitor | – | 0.1 µM | inhibition | 42%
COCCOc1nc(-c2ccc(Cl)nc2)nc2c1CN(C(=O)c1ncn3ccccc13)CC2 | cell-free assay | – | competition with immobilised ligand | 0.1 µM | remaining binding | 100%
CC(C)(O)[C@H]1CC[C@H](Nc2ccc3ncc(-c4cccc(C(F)(F)F)c4)n3n2)CC1 | enzyme activity | inhibitor | – | 1 µM | remaining activity | 6.32%
Cc1cc(NC(=O)c2cccc3cc(-c4cccc5[nH]nc(N)c45)ccc23)ccc1F | enzyme activity | inhibitor | – | 0.1 µM | activity vs control | 61%
CC/C(=N\NC(=O)NCc1cccc(O)c1)c1ccc(O)c(C)c1O | enzyme activity | inhibitor | – | 0.1 µM | inhibition | -0.9%
Cc1ccc(C(=O)NCc2ccsc2)cc1C#Cc1cn(C(C)C)c2ncnc(N)c12 | enzyme activity | inhibitor | – | 1 µM | activity vs control | 0%
Cc1cnc(NC2CCOCC2)nc1-n1cnc(C(=O)NC(CN)c2cc(F)cc(Cl)c2)c1 (centres unmarked) | enzyme activity | inhibitor | radiometric | 1 µM | remaining activity | 104%
Nc1c(C(=O)NCc2ccc(C(=O)NCCCC3CCCCC3)cc2)cnn1-c1ccccc1 | binding | – | competition with immobilised ligand | 1 µM | remaining binding | 43%
O=C(Nc1cnn(-c2csc(C(=O)NC3COC3)c2)c1)Nc1ccccc1Cl | enzyme activity | inhibitor | – | 5 µM | remaining activity | 98.4%
Nc1ncnc2occ(-c3ccc(NC(=O)Nc4cc(C(F)(F)F)ccc4F)cc3)c12 | cell-free assay | – | – | 20 µM | remaining signal | 0.25%
Cc1ccc(NC(=O)c2ccc(C)c(C(F)(F)F)c2)cc1C#Cc1nn(C2CCC(O)CC2)c2ncnc(N)c12 (centres unmarked) | cell-free assay | – | – | 10 µM | remaining signal | -2%
C[C@H]1CCN(c2nccc(-c3cnn4ncccc34)n2)C1 | binding | – | – | 1 µM | remaining binding | 100%
COc1cc(Cl)c(C(=O)N[C@@H](CN[C@H]2CC[C@@H](N)CC2)Cc2ccc(C#N)cc2)cc1-c1ccc(CN[C@H](C)c2ccc(C)cc2)o1 | enzyme activity | inhibitor | – | 1 µM | remaining activity | 112%
CCOCCn1cc(C(=O)Nc2ccc(-n3nc(-c4cccnc4)cc3C(F)(F)F)cn2)ccc1=O | cell-free assay | – | competition with immobilised ligand | 1 µM | remaining binding | 69%
CN1CC(Oc2cnc(C#N)cc2-c2ccn3nc(NC(=O)C4CC4)cc3c2)C1 | enzyme activity | inhibitor | – | 1 µM | inhibition | 29%
CNC(=O)c1cc2c(Oc3ccc(NC(=O)C4(C(=O)Nc5ccc(F)cc5)CC4)cc3)ccnc2cc1OC | enzyme activity | inhibitor | radiometric | 1 µM | inhibition | 88%
